Assay results reported in PubChem BioAssay.
The other results are listed elsewhere or left out. Calls of active or inactive are those of the source. Rule as the data show it, unless noted: active = inhibition above about 40%; inactive = the rest.

What was measured:
[1] = molecular target: PEG-3 (UniProt Q6IN02); experiment: Peg3 promoter luciferase inhibitors, potency, dose response, cell-based, HeLa, CREF/GAPDH counter-screen panel (AID 624167); details: CREF/GAPDH counter-screens; HeLa PEG-Prom luciferase reporter, overnight, run 1, dose range 1, at 100 µM (top of the series) unless noted
PEG-3, sequence (Q6IN02 whole entry, looked up): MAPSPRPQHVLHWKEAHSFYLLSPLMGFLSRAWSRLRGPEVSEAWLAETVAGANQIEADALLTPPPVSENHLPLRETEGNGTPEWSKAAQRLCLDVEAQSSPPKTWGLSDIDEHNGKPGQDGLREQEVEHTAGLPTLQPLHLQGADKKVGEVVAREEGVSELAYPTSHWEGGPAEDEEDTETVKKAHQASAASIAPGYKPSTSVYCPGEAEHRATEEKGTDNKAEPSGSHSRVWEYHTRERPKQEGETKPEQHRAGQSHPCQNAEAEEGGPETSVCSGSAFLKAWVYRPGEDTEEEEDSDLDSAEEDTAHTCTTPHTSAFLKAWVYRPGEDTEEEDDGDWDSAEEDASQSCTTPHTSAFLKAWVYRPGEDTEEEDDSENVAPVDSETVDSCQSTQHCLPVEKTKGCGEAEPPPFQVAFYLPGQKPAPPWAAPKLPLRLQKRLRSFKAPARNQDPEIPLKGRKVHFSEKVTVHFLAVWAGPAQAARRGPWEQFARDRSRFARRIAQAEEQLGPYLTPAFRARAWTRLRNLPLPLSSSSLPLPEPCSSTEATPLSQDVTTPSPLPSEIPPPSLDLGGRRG

[2] = molecular target: PEG-3 (UniProt Q6IN02); experiment: as above; details: CREF/GAPDH counter-screens; HeLa PEG-Prom luciferase reporter, overnight, run 2, dose range 1, at 100 µM (top of the series) unless noted
[3] = inhibitors of PAF-induced NF-kB signaling, retest, confirmation, cell-based, GFP fluorescence, single concentration (AID 602472); details: KKLEB CF airway cells, overnight, at 5 µM, stronger effect = higher value;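 also: stimulus PAF is a Pseudomonas aeruginosa filtrate and not platelet activating factor; plate controls were DMSO wells with stimulus for no effect and unstimulated DMSO wells for full effect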
Procedure, shortened: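 Assay system: KKLEB immortalized cystic fibrosis airway epithelial cells with NFkB-GFP reporter. Buffer or medium: medium with 2% FBS for cells, serum-free medium for stimulus. Dosing: 5 µM single dose. Times: 2 h compound pretreatment at 37 °C, overnight PAF exposure. Measured by: GFP fluorescence of NFkB reporter.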

[4] = molecular target: Tumor necrosis factor receptor superfamily member 10B (Homo sapiens) (UniProt O14763); experiment: caspase-8 TRAIL sensitization, hit retest, confirmation, cell-based, NB7+caspase-8, with/without TRAIL, luminescence panel (AID 651596; in the data active = activity above about 50%); details: NB7 neuroblastoma + caspase-8, TRAIL sensitization, luminescence viability, with TRAIL, mean of runs, at 10 µM, stronger effect = higher value
Tumor necrosis factor receptor superfamily member 10B (Homo sapiens), sequence (O14763 whole entry, looked up): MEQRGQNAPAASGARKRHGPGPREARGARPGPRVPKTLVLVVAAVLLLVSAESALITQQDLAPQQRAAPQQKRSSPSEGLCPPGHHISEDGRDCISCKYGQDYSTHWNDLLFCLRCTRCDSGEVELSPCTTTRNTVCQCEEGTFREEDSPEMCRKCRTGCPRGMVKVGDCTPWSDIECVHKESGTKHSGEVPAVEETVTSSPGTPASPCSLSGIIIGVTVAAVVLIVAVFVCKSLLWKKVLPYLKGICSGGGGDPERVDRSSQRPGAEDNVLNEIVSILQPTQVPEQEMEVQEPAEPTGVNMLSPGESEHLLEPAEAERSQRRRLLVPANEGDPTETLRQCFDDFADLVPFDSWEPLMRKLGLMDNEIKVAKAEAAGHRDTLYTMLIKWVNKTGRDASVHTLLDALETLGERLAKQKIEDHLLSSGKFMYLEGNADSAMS

[5] = as above; details: NB7 neuroblastoma + caspase-8, without TRAIL, luminescence viability, without TRAIL, mean of runs, at 10 µM

In the case of `O=S(=O)(/N=C(/Sc1ccccc1)c1ccccc1)c1ccccc1`, the inhibition [1] is reported as 102% and the inhibition [2] is reported as 101%.

`COc1ccc(CN(C)C(=O)c2cc(-c3ccccc3)nc3ccc(C)cc23)c(OC)c1OC` gave an inhibition [1] of 94.8% and an inhibition [2] of 96.5%.

`CN(C)CCNc1ccc2nnn3c4ccc(O)cc4c(=O)c1c23` showed an inhibition [1] of 102% and an inhibition [2] of 98%.

Work on `Cc1cc(C)c2c(N)c3ccccc3nc2n1` yielded an inhibition [1] of 102% and an inhibition [2] of 101%.

In the case of `COc1ccccc1NC(=S)NC1CCCCCCCCCCC1`, the inhibition [1] is reported as 48.3% and the inhibition [2] is reported as 102% [run 2, dose range 1, at 50 µM].

In the case of `Cc1nc(N2CCN(S(=O)(=O)c3ccccc3C#N)CC2)c2c(-c3ccccc3)csc2n1`, the inhibition [1] is reported as -7.38% and the inhibition [2] is reported as 5.99%.

`CCN(C(=O)CSc1nc2n[nH]c(C)c2c(=N)n1-c1ccc(Cl)c(C)c1)c1cccc(C)c1` showed an inhibition [1] of 70.5% and an inhibition [2] of 78%.

In the case of `CN(C)CCNc1ncnc2c1sc1nc(N3CCCC3)c3c(c12)CC(C)(C)OC3`, the inhibition [1] is reported as 99.7% and the inhibition [2] is reported as 102%.

Compound `Cc1ccc(NC(=O)Nc2ccnc(-c3cccnc3)n2)cc1` has an inhibition [1] of 44.3% and an inhibition [2] of 8.15%.

In the case of `Cc1nn(-c2ccccc2)c(Cl)c1/C=N/NC(=O)c1nn(C)cc1[N+](=O)[O-]`, the inhibition [3] is reported as 14.2% (inactive), the activity [4] is reported as 40.9% and the activity [5] is reported as 46.5%.

With `Cc1cccc(/C=C2/Sc3ccc(C(=O)NCCN4CCCC4)cc3NC2=O)c1` the inhibition [1] was 99.2% and the inhibition [2] was 101%.

With `COc1ccc(C(=O)Nc2cccc(C(=O)N/N=C/c3ccc(OC)cc3OC)c2)cc1` the inhibition [1] was 84.1% and the inhibition [2] was 93.1%.

In the case of `CC(C)CC(N)c1csc(Nc2ccc(C(=O)N(C)Cc3ccccc3)cn2)n1` (centres undefined), the inhibition [1] is reported as 96.3% and the inhibition [2] is reported as 102%.

Compound `COC(=O)Cc1[nH]n(-c2nc3ccccc3s2)c(=O)c1C(C)=Nc1ccc(Cl)cc1` has an inhibition [1] of 88.1% and an inhibition [2] of 94.2%.
